# Screens: PubChem, several laboratories
# XBP1 UPR activ: activators of adaptive XBP1 UPR arm, primary screen, cell-based, CHO-XBP1 luciferase reporter, luminescence, uHTS | activation, % at 20 µM | hit rate 0.33% among 330,000 | AID 463104, 2010 | IRE1-XBP1 UPR activation; percent of tunicamycin response, DMSO as zero;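 active = versus positive control, 20 µM dose yields 30% or more activation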;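 also: 100% = tunicamycin at 10 µg/mL and 0% = DMSO only wells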
#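 Assay system: CHO-XBP1 luciferase reporter cells; Schedule: 6 h treatment, 37 °C; Detection: glow luminescence from Steady-Glo reagent; Benchmarks: high control tunicamycin 10 µg/mL final, low control DMSO vehicle only.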
# Dynein transport: inhibitors of GR-EGFP nuclear translocation, primary screen, dynein cargo transport inhibitor project, imaging, high-content, 3617.4 mouse cells. test concentration mostly 20 µM; stimulated with dexamethasone, 1 µM; stronger effect = lower value. z-score, hits read low. hit rate 0.47% among 220,000. AID 1381, 2008;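 active = plate z-score of nuclear minus cytoplasmic receptor signal below a set negative limit, without overly bright fluorescence or cell loss, cut at about -3.5 in these data, passing the limit was not always enough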;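 also: z-score of nuclear minus cytoplasmic ring GR-EGFP intensity difference per well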
#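 Also added – dexamethasone, 1.0 µM final · Buffer or medium – tet-free, stripped-serum medium · Schedule – induction 48 h, compound 1 h, agonist 30 min · Detection – formaldehyde fixation, Hoechst nuclear stain, 10x automated fluorescence imaging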
# T cruzi inh: inhibitors of intracellular T. cruzi growth, primary screen, luminescence, NIH3T3 host cells; AID 1885, 2009; hit rate 1.4% among 300,000; T. cruzi beta-gal in NIH3T3, 90 h; inhibition, % (no concentration beside the values);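 active = mean inhibition across valid replicates above about 55%, limit read from the data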;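 also: signal also drops with host cell toxicity which is not excluded here; 0% = plate median of DMSO wells and 100% = zero luminescence signal; higher percent means less beta-gal luminescence so fewer parasites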
#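 Assay system: NIH/3T3 fibroblasts plus reporter T. cruzi. Amount: NIH/3T3 cells, 5,000 per well. Buffer or medium: DMEM, 2% fetal bovine serum. Doses: compound pinned at 50 nL/well, DMSO. Schedule: ≥90 h infection period, 3 h prior cell attachment. Signal: luminescent β-galactosidase signal after 60 min lysis. Read-out: parasite load inhibition, %.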
# UPR CHOP act: activators of apoptotic CHOP UPR arm, primary screen, cell-based, CHO-CHOP luciferase reporter, luminescence, uHTS; UPR activation; percent of tunicamycin response over DMSO baseline; activation, % at 10 µM; hit rate 0.34% among 330,000;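 active = at 10 µM dose, activation of 40% or more, normalized to positive control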;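 also: 100% = tunicamycin at 10 µg/mL and 0% = DMSO alone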
#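 Assay system: CHO cells with stable CHOP pathway luciferase reporter; Buffer or medium: F12 plus 10% serum; Times: 16-18 h cell attachment, then 6 h compound exposure, 37 °C; Signal: luciferase luminescence; Read-out basis: percent activation relative to tunicamycin control; Control set: tunicamycin high control, DMSO low control.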
# Lmaj promast: Leishmania major promastigote growth inhibition, primary screen; Leishmania major promastigotes, resazurin fluorescence viability; inhibition, % at 10 µM; hit rate 9% among 200,000; in the data active = inhibition above about 50%;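 also: promastigotes grown with compound for 44 hours at 28 °C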
# CHOP inhibitor: inhibitors of CHOP promoter induction, primary screen, cell-based, unfolded protein response, luciferase reporter. CHO-K1 CHOP-promoter luciferase, tunicamycin-induced, 15-18 h. inhibition, % at 10 µM. hit rate 3.8% among 220,000. AID 2732, 2010;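 active = compounds that reduced the stress-induced luciferase reporter signal by more than about 70% of percent inhibition, limit read from the data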;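 also: 0% = tunicamycin plus vehicle and 100% = wells without tunicamycin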
# * hit, by the source's call; nt = no result shown. The sample as a whole holds a higher share of hits than the screen did.
SMILES,XBP1 UPR activ,Dynein transport,T cruzi inh,UPR CHOP act,Lmaj promast,CHOP inhibitor
O=C(Nc1ccnn1C1CCN(C2CCOCC2)CC1)c1cccc(F)c1,-6,nt,-8,1,nt,nt
O=C(CC(c1ccccc1)c1ccccc1)Nc1ccc(Cl)cn1,-3,-0.59,11,2,16,78*
COc1ccc(C(=O)Oc2ccc(C(=S)N3CCCC3)cc2)cc1OC,-2,-0.81,-15,0,39,93*
CCOc1cc(O)c(-c2[nH]ncc2-c2nc(C)cs2)cc1CC,-4,0.49,8,-2,nt,18
COc1ccccc1NC(=O)Cn1nnc(-c2ccccc2NS(=O)(=O)c2ccccc2)n1,-1,0.98,-7,3,51*,49
COC(=O)c1ccc(NC(=O)CC(=O)Nc2ccc(C(=O)OC)cc2)cc1,-8,nt,-19,0,nt,nt
O=c1oc2ccccc2cc1-c1cn2ccccc2n1,-10,-0.38,-10,-9,-3,95*
O=C(/C=C/c1ccco1)Oc1cc(Br)cc(/C=N/NC(=O)c2ccccc2O)c1,nt,-0.3,7,nt,99*,60
O=C(/C=C\c1ccccc1[N+](=O)[O-])Nc1ccccc1,4,-0.92,10,5,-5,-22
O=C(CN1C(=O)NC2(CCCCCC2)C1=O)c1ccc(OC(F)F)cc1OC(F)F,-4,nt,4,1,nt,nt
COc1cccc(COC(=O)Cc2ccc(S(=O)(=O)N3CCOCC3)s2)c1OC,-1,nt,nt,2,nt,nt
COc1cc(CN2CCN(Cc3ccc(SC)cc3)CC2)cc(OC)c1O,-3,-0.099,24,-2,88*,18
COCCCN1CCN(C2Cc3ccccc3Sc3ccc(Cl)cc32)CC1 (configuration not stated),-1,0.79,28,0,78*,45
O=C(COC(=O)c1ccc([N+](=O)[O-])s1)Nc1ccccc1,-2,-0.071,11,-1,38,-25
CCOc1ccc(C(=S)N2CCCC2)c(OCC)c1,1,nt,10,2,nt,nt
Cc1c(C(=O)Nc2cccc([N+](=O)[O-])c2)cnn1-c1ccccc1,3,nt,-8,5,nt,nt
COc1cc(CNCCCN2CCOCC2)ccc1OCC(=O)NC(C)(C)C,1,0.61,16,1,-2,5
CC(=O)n1cc([C@@H]2C=C(C(=O)N3CCN(Cc4ccccc4)CC3)O[C@H](OCc3ccc(CO)cc3)C2)c2ccccc21,-3,0.23,35,0,97*,35
Cc1ccc(N2NC(C)(c3cccs3)NC2=S)cc1 (configuration not stated),2,-0.74,1,7,89*,-10
CC1(C)CC(=O)C2=C(C1)OC1=C(C(=O)CC(C)(C)C1)C2c1ccc(O)c([N+](=O)[O-])c1,-2,0.48,14,-1,4,25
Cc1cc(C)n(-c2ccc(C(=O)Nc3ccc(C)c(S(=O)(=O)N(C)C)c3)cc2)n1,-1,-0.12,2,5,53*,39
Cc1cc(S(=O)(=O)N2CCOCC2)ccc1OCC(=O)N1CCCC1,3,nt,-7,-2,nt,nt
Cc1cnc(C)c(N2CCN(Cc3nc(-c4ccc(C)o4)oc3C)CC2)n1,-5,0.29,-8,0,-1,17
Cc1ccc(NC(=O)CSc2ncnc3ccccc23)cc1S(=O)(=O)N1CCCCCC1,-2,0.088,-6,3,14,70*
O=C1OC(Oc2ccccc2)(c2ccccc2)c2ccccc21 (configuration not stated),-1,0.51,-7,0,98*,39
SMILES,XBP1 UPR activ,Dynein transport,T cruzi inh,UPR CHOP act,Lmaj promast,CHOP inhibitor
Cc1nnc(SC(C)C(=O)Nc2ccc(N3CCOCC3)cc2)n1Cc1ccccc1 (configuration not stated),-1,nt,nt,3,nt,nt
COc1ccc(C(=O)NCc2ccc(C)cc2)cc1S(=O)(=O)N1CCCc2ccccc21,3,-0.2,39,1,99*,35
CC(C)N1CC(C(=O)Nc2cccc([N+](=O)[O-])c2)CC1=O (configuration not stated),-3,nt,-8,-2,nt,nt
O=[N+]([O-])c1ccc(NCCCNS(=O)(=O)c2ccccc2)c(Cl)c1,-1,-0.25,-30,-3,64*,33
CC1CCN(c2ccccc2NC(=O)c2ccc(Br)o2)CC1,1,nt,15,1,nt,nt
O=C(C[n+]1cc(-c2ccc(Cl)c(Cl)c2)n2c1CCC2)N1c2ccccc2Sc2ccccc21,2,0.23,55*,1,54*,11
Cc1ccc(C(C(=O)NC2CCCCC2)N(C(=O)CCCC(=O)Nc2ccccn2)c2ccc3c(c2)OCCO3)cc1 (configuration not stated),-5,-0.38,28,-1,68*,6
C[C@@H]1CN(C2CCN(Cc3nc(CC4CC4)no3)CC2)C[C@H](C)O1,-2,0.87,0,-1,86*,9
COc1ccc(CCNC(=O)[C@H](C)N2C(=O)N3CCc4c([nH]c5ccccc45)[C@@]3(C)C2=O)cc1,-3,nt,62*,2,nt,nt
CCCN(CCC)CC(O)Cn1cc(/C=C/C(=O)c2ccccc2)c2ccccc21 (configuration not stated),nt,-2.5,41,nt,69*,31
OCCC1CN(Cc2ccon2)CCN1CCc1ccccc1 (configuration not stated),-3,-0.023,-9,0,-3,7
CCOc1ccccc1NC(=O)C(=O)N/N=C/c1ccc([N+](=O)[O-])cc1,2,-0.52,-8,1,-2,0
COC(=O)/C(=C(O)\C=C\c1ccccc1[N+](=O)[O-])c1nc2ccccc2[nH]1,13,nt,33,3,nt,nt
C/C(=N\NC(=O)C1CCCC1)c1ccc(Cl)cc1,6,nt,nt,3,nt,nt
O=C(CSC1=NC(=O)C(c2ccccc2)C(=O)N1)Nc1cccc(Cl)c1 (configuration not stated),0,0.018,-15,3,-14,13
N#CC1=C(N)N2C(=C(C#N)C1c1ccccc1)Sc1ccccc12 (configuration not stated),-4,-0.41,-6,-1,0,-25
CCN(c1ccccc1)S(=O)(=O)c1ccc(OC)c(NC(=O)c2cccs2)c1,-4,0.36,32,0,96*,8
COc1cc(OC)c(OC)cc1/C=C1\CCC/C(=C\c2cc(OC)c(OC)cc2OC)C1=O,7,nt,59*,2,nt,nt
CC1CCN(C(=O)c2cc3nc(-c4ccccc4)cc(-c4ccccc4)n3n2)CC1,-1,-0.49,42,0,50,75*
